# Results of several laboratories.
# Protocols differ between the studies behind these lines. pIC50: −log10 of the molar value.
# Cell line: PC-3
# Observed: cell growth or viability
# Technique: MTT
Compound,time,pIC50
Nc1n[nH]c2nc(-c3cccc(O)c3)cc(-c3cc4ccccc4nc3N3CCOCC3)c12,72 h,7.25
Cc1ccc(-c2cc(-c3c(Cl)cccc3Cl)c3c(=O)n(C)c(=O)n(C)c3n2)cc1,48 h,5.00
COc1cccc2c1C(=O)c1c(O)c3c(c(O)c1C2=O)C[C@@](O)(C(=O)CO)C[C@@H]3O[C@H]1C[C@H](N)[C@H](O)[C@H](C)O1,72 h,6.21
Cc1nc(Nc2ccc3c(c2)CC(=O)N3)c2ccccc2n1,,4.69
CCOc1nc(-c2cccc(O)c2)cc(-c2cc3ccccc3nc2N2CCOCC2)c1C#N,72 h,6.93
COc1ccc(-c2cc(-c3cc(OC)ccc3OC)c3c(=O)[nH]c(=O)[nH]c3n2)cc1,48 h,4.72
Cc1nc(Nc2ccc3c(c2)/C(=C/c2ccccc2C)C(=O)N3)c2ccccc2n1,,4.57
CCOc1nc(-c2cccc(O)c2)cc(-c2cc3cc(Cl)ccc3nc2N2CCOCC2)c1C#N,72 h,6.76
COc1cc2ncnc(N(C)c3ccc4c(c3)/C(=C/c3cccc(Cl)c3)C(=O)N4C)c2cc1OC,,5.26
Cc1ccc(-c2cc(-c3c(Cl)cccc3Cl)c3c(=O)[nH]c(=O)[nH]c3n2)cc1,48 h,4.31
[NH2][Pt]([NH2])([Cl])[Cl],,5.08
Cc1nc(N(C)c2ccc3c(c2)/C(=C/c2ccccc2Cl)C(=O)N3C)c2ccccc2n1,,4.63
COc1ccc(-c2cc(-c3ccc(C)cc3)nc3c2c(=O)n(C)c(=O)n3C)cc1OC,48 h,4.41
CCCOc1nc(-c2cccc(O)c2)cc(-c2cc3ccccc3nc2N2CCOCC2)c1C#N,72 h,6.81
